Screening data: PubChem BioAssay, several laboratories
AHR activator = human AHR activation. AHR-responsive luciferase reporter cells, luminescence. activation, % at 5 µM. hit rate 2.5% among 320,000. AID 2796; in the data active = activation above about 47%;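 also: 0% = vehicle wells and 100% = reference agonist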
HIF act = HIF pathway transcriptional activation; U2OS HRE-luciferase reporter, luminescence; normalized: DMSO 0%, desferrioxamine 100%; activation, % at 7.5 µM (by protocol); hit rate 0.32% among 300,000; AID 1910;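 active = mean activation of at least 10% of the iron chelator positive control signal, with at least half of replicates also reaching 10%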
SR-BI DiI inh = blocks mouse SR-BI lipid uptake from DiI-HDL; inhibition, % at 12.5 µM; hit rate 0.96% among 320,000; ldlA[mSR-BI] CHO cells, DiI-HDL uptake fluorescence, 3 h; Q61009; AID 488896;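 active = mean replicate inhibition of at least 70% and a set share of replicates each scoring 70 or more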;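 also: 0% = median of neutral control wells and 100% = median of positive control wells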
SR-BI DiI-HDL act = activators of SR-BI mediated HDL lipid uptake. CHO ldlA[mSR-BI] cells, DiI-HDL uptake fluorescence, 3 h; 100 = double the neutral-control signal. activation, % at 12.5 µM. hit rate 0.096% among 320,000;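 active = mean replicate activation of at least 60% and every replicate at or above 60%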;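 also: 0% = median plate neutral-control signal and 100% = twice that signal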
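Material: SR-BI-overexpressing, LDLR-lacking CHO cells; schedule: compound exposure 3 h, 37 °C; reagent: DiI-labelled HDL at 10 µg/mL final; technique: bottom-read fluorescence, 550/595 nm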
ABCB6 inh MLPCN = inhibitors of human ABC transporter ABCB6; K562-ABCB6 porphyrin accumulation, flow cytometry, 1 h; hits give low values; Q9NP58; hit rate 0.19% among 360,000; fluorescence ratio to DMSO, % at 10 µM;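 active = fluorescence ratio to DMSO below 75%, the collection mean minus 3 SD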;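 also: signal is porphyrin accumulated inside mitochondria; 100% equals median channel fluorescence of DMSO control wells; lower ratio means ABCB6 inhibition with less porphyrin fluorescence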
FXN GAA850 act = activators of GAA850 frataxin (FXN) promoter; HEK293 lucGAA850 FXN promoter luciferase reporter, 24 h; percent of 10 µM SAHA response; activation, % at 6 µM; hit rate 0.56% among 360,000; AID 540364;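 active = activation above the average of all compounds screened plus 3 SD, cutoff fixed separately per campaign, cut at about 7.5% in these data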;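 also: 0% = DMSO wells and 100% = 10 µM SAHA wells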
* hit, by the source's call; u = inconclusive; x = no result given. Shown are actives, neighbours in structure and some others; about 3.9% of the full set was active somewhere.

SMILES	AHR activator	HIF act	SR-BI DiI inh	SR-BI DiI-HDL act	ABCB6 inh MLPCN	FXN GAA850 act
O=C(OC(C(=O)NC1CCCCC1)c1ccccn1)c1cccs1 (configuration not stated)	2	0	2	-2	87	2
COc1ccc(OC)c(NC(=O)c2ccc(-c3cccs3)cc2)c1	76*	0	u	-74	105	2
C=CCOc1ccccc1/C=N/NC(=O)c1ccc(Cl)cc1Cl	69*	-1	23	-23	97	0
Cc1cc(C)c2nc(NNC(=O)c3ccc(S(=O)(=O)N4CCc5ccccc5C4)cc3)sc2c1	29	22*	133*	-133	96	-2
Cc1cc(C)c(C)c(S(=O)(=O)N2CCC(C(=O)NNC(=O)c3ccccc3O)CC2)c1C	3	1	119*	-119	93	-1
Cc1noc(C(=O)Nc2cc(Cl)ccc2O)c1Cl	56*	0	1	-1	102	1
O=C(CCn1cccc1)Nc1ccc(F)cc1	0	0	3	-3	94	1
Cc1cc(C)c(C#N)c(Nc2ccc(F)cc2)n1	74*	0	10	-10	98	-1
O=[N+]([O-])c1ccc(C=CC=Cc2ccccc2)cc1	x	x	x	x	96	5
COC(=O)/C(=C\C(=O)c1ccccc1)Nc1ccc(OC)cc1	5	3	2	-2	100	2
Cc1cccc(N=C2NC(=O)/C(=C/c3cccnc3)S2)c1C	47*	0	2	-2	102	2
COc1ccc(Br)cc1C(=O)NCc1cccnc1	13	0	-17	17	94	1
Cc1cc(C)c(C)c(S(=O)(=O)N2CCC(C(=O)NCc3cccs3)CC2)c1C	x	x	x	x	97	-2
Cc1ccc(NC(=O)c2ccc3nc[nH]c3c2)c(O)c1	65*	3	-6	6	98	4
CCCC(=O)N1CCOCC1c1cc(C(=O)Nc2ccccc2)no1 (configuration not stated)	x	x	x	x	85	-1
COc1ccc(/C=N/OCC(=O)N2CC3(C)CC2CC(C)(C)C3)cc1OC (configuration not stated)	-2	0	9	-9	102	2
Nc1c(C(=O)N/N=C/c2ccc(F)cc2)oc2nc(-c3ccccc3)cc(-c3ccco3)c12	57*	1	18	-18	114	1
OC(c1cc(C(F)(F)F)nc2c(Cl)cc(Cl)cc12)C1CCCCN1 (configuration not stated)	1	-1	-66	66*	99	-7
C[C@H]1CN([C@@H](C)CO)C(=O)c2cc(Br)cnc2O[C@H]1CN(C)Cc1ccc(Oc2ccccc2)cc1	x	x	x	x	99	-2
Nc1nc(N)c(C=Nc2ccc(Br)cc2)c(Nc2ccc(Br)cc2)n1	99*	-1	-2	2	95	7
S=C(Nc1ccccc1)Nc1ccc2cn[nH]c2c1	6	2	x	x	97	0
O=C(Nc1nnc(-c2cccs2)s1)c1cccc(F)c1	56*	x	1	-1	97	2
CC(=O)NS(=O)(=O)c1ccc(NC(=S)NC(=O)CC(C)C)cc1	6	0	-22	22	100	2
COc1ccc2oc(=O)c(C(=O)N3CCN(c4ccccc4C)CC3)cc2c1	0	3	-1	1	101	2
Cc1cc(N)n2ncc(-c3ccccc3)c2n1	61*	4	16	-16	98	3
SMILES	AHR activator	HIF act	SR-BI DiI inh	SR-BI DiI-HDL act	ABCB6 inh MLPCN	FXN GAA850 act
COc1ccc(Nc2cc(Nc3cc(OC)c(OC)c(OC)c3)ncn2)cc1	59*	-1	14	-14	97	4
NS(=O)(=O)c1ccc(N/N=C/c2cn(-c3ccccc3)nc2-c2cccs2)c([N+](=O)[O-])c1	-1	-2	104*	-104	80	4
COc1cccc(Nc2nc(-c3sc(NC(=O)c4ccccc4)nc3C)cs2)c1	41	1	70	-70	108	3
COc1cc2sc3ccc(C#Cc4ccc(N)cc4)cc3c(=O)c2cc1OC	-9	-2	51	-51	101	2
CC(=O)c1ccc(N2CCN(S(=O)(=O)c3cc4[nH]c(=O)c(=O)[nH]c4cc3C)CC2)cc1	47*	1	4	-4	96	2
CC(C)Oc1ccc(-c2cc(=O)[nH]c(=O)[nH]2)cc1	69*	1	-21	21	102	0
CCOC(=O)/C=C/C(=O)OCC(=O)NCc1ccccc1	-1	0	-14	14	100	2
COc1ccccc1NC(=O)c1ccc(NC(=O)CN2CCN(C(=O)c3ccco3)CC2)cc1	0	-1	79*	-79	88	1
O=C(N/N=C\C=C\c1ccco1)C1COc2ccccc2O1 (configuration not stated)	2	-2	-21	21	99	7
CCC(Sc1nncn1C)C(=O)Nc1nnc(-c2ccccc2Cl)s1 (configuration not stated)	52*	1	2	-2	97	4
COc1cc(C(=O)NNC(=O)Cc2ccc(S(=O)(=O)N3CCOCC3)s2)cc(OC)c1OC	-1	0	-21	21	101	-2
CCc1cc2c(=O)c(-c3ccc4c(c3)OCO4)coc2c(CN(C)C)c1O	4	0	79*	-79	96	-1
COc1ccc(NC(=O)c2c[nH]c(=O)n(-c3ccc(C)c(C)c3)c2=O)cc1OC	13	0	-22	22	100	-3
CCOc1ccc(-c2nc(CN(Cc3ccccc3)C[C@@H]3CCC(=O)N3)c(C)o2)cc1	14	2	31	-31	100	4
CC(C)(C)C1=Nn2c(nnc2-c2n[nH]c3c2CCC3)SC1	6	x	2	-2	94	-1
Cc1cc(N2CCN(S(=O)(=O)c3ccccc3)CC2)nc2c(C)cccc12	68*	0	-2	2	103	2
C[C@@H]1CN([C@H](C)CO)C(=O)c2cc(NC(=O)Nc3ccc(C(F)(F)F)cc3)ccc2O[C@H]1CN(C)S(=O)(=O)c1ccc(Cl)cc1	5	x	-73	73*	101	-1
COc1ccc2nc(C(F)(F)C(F)(F)F)c(C#N)c(N)c2c1	15	-2	34	-34	102	2
Nc1ccc2nc(C3CCCCC3)[nH]c2c1	4	0	4	-4	107	5
O=C(COc1ccc2c(c1)OCO2)NCc1cccs1	49*	x	1	-1	95	2
CCCCC[C@@H](C)N1C[C@H](COCc2ccccc2)Oc2cc(N3CCC[C@H]3C(N)=O)ccc2S1(=O)=O	x	x	x	x	93	x
Nc1nccc(-c2cccs2)n1	1	0	-7	7	99	1
O=C(OCCNc1nc(-c2ccccc2)nc2ccccc12)c1ccncc1	47*	0	31	-31	85	-1
Cc1c(NC(=O)CSc2ccc(Cl)cc2)cccc1-c1nc2cc(Cl)ccc2o1	97*	x	29	-29	83	-2
NS(=O)(=O)c1ccc(N=Nc2c(-c3ccccc3)[nH]n(-c3nc(-c4ccccc4)cs3)c2=O)cc1	-3	0	112*	-112	93	2
